How the values were obtained:
Design in all cases: dose 500 mg/kg
[1] = tested on: Mus musculus; experiment: Drug metabolism in male PXR null mouse assessed as urinary alpha-carboxymethylbutylhydroxychroman glucuronide level at 500 mg/kg for 7 to 14 days dosed through vitamin E-deficient base diet by UPLC-ESI-QTOFMS method based metabolomics analysis; format: ADME, organism-based, Urine; settings: in vivo, po
[2] = tested on: Mus musculus; experiment: Drug metabolism in male PXR-humanized mouse assessed as urinary alpha-carboxyethylhydroxychroman glycine level at 500 mg/kg for 7 to 14 days dosed through vitamin E-deficient base diet by UPLC-ESI-QTOFMS method based metabolomics analysis; format: ADME, organism-based, Urine; settings: in vivo, po
[3] = tested on: Mus musculus; experiment: Effect on Ugt2b34 gene expression in male PXR null mouse liver at 500 mg/kg for 7 to 14 days dosed through vitamin E-deficient base diet by qPCR method; format: ADME, organism-based; settings: in vivo, po
In short: (§1)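 Male mice on vitamin E deficient diet, switched at eight weeks to the same diet with 500 mg/kg DL-α-tocopheryl acetate (controls kept deficient); killed at nine or 10 weeks, livers flash frozen. Hepatic mRNA by SYBR Green qPCR with 25 ng cDNA and 150 nM primers, triplicate reactions; comparative threshold cycle method against β-actin, fold change versus deficient diet; mean ± SEM, two-tailed t-test.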

[4] = tested on: Mus musculus; experiment: Induction of Cyp4f15 gene expression in wild type mouse liver at 500 mg/kg for 7 to 14 days dosed through vitamin E-deficient base diet by qPCR method; format: ADME, organism-based; settings: in vivo, po
In short: (§2)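 Male mice (wild-type, Pxr-null, hPXR; NCI-bred) on vitamin E-deficient diet from 3 weeks of age; at 8 weeks half switched to same base diet supplemented with 500 mg/kg DL-α-tocopheryl acetate, rest kept deficient. Livers harvested at 9 and 10 weeks. qPCR: 25 ng cDNA, 150 nM each primer, SYBR Green, triplicate; comparative Ct vs β-actin; fold change enriched vs deficient diet; mean ± SEM, two-tailed unpaired t-test.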

[5] = tested on: Mus musculus; experiment: Effect on Ugt1a10 gene expression in male PXR null mouse liver at 500 mg/kg for 7 to 14 days dosed through vitamin E-deficient base diet by qPCR method; format: ADME, organism-based; settings: in vivo, po; in short: as §1
[6] = tested on: Mus musculus; experiment: Drug metabolism in male PXR-humanized mouse assessed as urinary alpha-carboxymethylbutylhydroxychroman glucuronide level at 500 mg/kg for 7 to 14 days dosed through vitamin E-deficient base diet by UPLC-ESI-QTOFMS method based metabolomics analysis; format: ADME, organism-based, Urine; settings: in vivo, po
In short: (§3)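 Male mice from three weeks of age on vitamin E deficient diet; at eight weeks, 24 h predose urine in metabolic cages, then half switched to the same diet supplemented with 500 mg/kg DL-α-tocopheryl acetate. 24 h urine collected at nine and 10 weeks. Urinary metabolites quantitated by UPLC-MRM on triple-quadrupole MS against authentic standards and calibration curves, normalized to urinary creatinine (µmol/mmol creatinine); mean ± SEM, two-tailed unpaired t-test.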

[7] = tested on: Mus musculus; experiment: Effect on Ugt2b5 gene expression in male PXR null mouse liver at 500 mg/kg for 7 to 14 days dosed through vitamin E-deficient base diet by qPCR method; format: ADME, organism-based; settings: in vivo, po; in short: as §1
[8] = tested on: Mus musculus; experiment: Induction of Cyp4f16 gene expression in wild type mouse liver at 500 mg/kg for 7 to 14 days dosed through vitamin E-deficient base diet by qPCR method; format: ADME, organism-based; settings: in vivo, po; in short: as §2
[9] = tested on: Cyp2c37; experiment: Induction of Cyp2c37 gene expression in male PXR-humanized mouse liver at 500 mg/kg for 7 to 14 days dosed through vitamin E-deficient base diet by qPCR method; format: ADME, organism-based; settings: po, read-out: FC; in short: as §1
[10] = tested on: Mus musculus; experiment: Induction of Cyp4f15 gene expression in male PXR null mouse liver at 500 mg/kg for 7 to 14 days dosed through vitamin E-deficient base diet by qPCR method; format: ADME, organism-based; settings: in vivo, po; in short: as §2
[11] = tested on: Mus musculus; experiment: Effect on Ugt2b5 gene expression in male PXR-humanized mouse liver at 500 mg/kg for 7 to 14 days dosed through vitamin E-deficient base diet by qPCR method; format: ADME, organism-based; settings: in vivo, po; in short: as §1
[12] = tested on: Mus musculus; experiment: Drug metabolism in male wild type mouse assessed as urinary alpha-carboxyethylhydroxychroman glycine level at 500 mg/kg for 7 to 14 days dosed through vitamin E-deficient base diet by UPLC-ESI-QTOFMS method based metabolomics analysis; format: ADME, organism-based, Urine; settings: in vivo, po
[13] = tested on: Mus musculus; experiment: Effect on Ugt1a10 gene expression in male PXR-humanized mouse liver at 500 mg/kg for 7 to 14 days dosed through vitamin E-deficient base diet by qPCR method; format: ADME, organism-based; settings: in vivo, po; in short: as §1
[14] = tested on: Mus musculus; experiment: Induction of Cyp3a11 gene expression in male PXR null mouse liver at 500 mg/kg for 7 to 14 days dosed through vitamin E-deficient base diet by qPCR method; format: ADME, organism-based; settings: in vivo, po; in short: as §1
[15] = tested on: Mus musculus; experiment: Effect on Ugt1a7c gene expression in male PXR null mouse liver at 500 mg/kg for 7 to 14 days dosed through vitamin E-deficient base diet by qPCR method; format: ADME, organism-based; settings: in vivo, po; in short: as §1
[16] = tested on: Mus musculus; experiment: Drug metabolism in male wild type mouse assessed as urinary alpha-carboxyethylhydroxychroman glucuronide level at 500 mg/kg for 7 to 14 days dosed through vitamin E-deficient base diet by UPLC-ESI-QTOFMS method based metabolomics analysis; format: ADME, organism-based, Urine; settings: in vivo, po
[17] = tested on: Mus musculus; experiment: Effect on Ugt2b34 gene expression in male PXR-humanized mouse liver at 500 mg/kg for 7 to 14 days dosed through vitamin E-deficient base diet by qPCR method; format: ADME, organism-based; settings: in vivo, po; in short: as §1
[18] = tested on: Mus musculus; experiment: Drug metabolism in male PXR-humanized mouse assessed as urinary alpha-carboxyethylhydroxychroman glucuronide level at 500 mg/kg for 7 to 14 days dosed through vitamin E-deficient base diet by UPLC-ESI-QTOFMS method based metabolomics analysis; format: ADME, organism-based, Urine; settings: in vivo, po; in short: as §3
[19] = tested on: Mus musculus; experiment: Drug metabolism in male PXR null mouse assessed as urinary alpha-carboxyethylhydroxychroman glycine level at 500 mg/kg for 7 to 14 days dosed through vitamin E-deficient base diet by UPLC-ESI-QTOFMS method based metabolomics analysis; format: ADME, organism-based, Urine; settings: in vivo, po; in short: as §3
[20] = tested on: Mus musculus; experiment: Effect on Ugt1a9 gene expression in male PXR-humanized mouse liver at 500 mg/kg for 7 to 14 days dosed through vitamin E-deficient base diet by qPCR method; format: ADME, organism-based; settings: in vivo, po; in short: as §1
[21] = tested on: Mus musculus; experiment: Drug metabolism in male PXR null mouse assessed as urinary alpha-carboxyethylhydroxychroman glucuronide level at 500 mg/kg for 7 to 14 days dosed through vitamin E-deficient base diet by UPLC-ESI-QTOFMS method based metabolomics analysis; format: ADME, organism-based, Urine; settings: in vivo, po
[22] = tested on: Mus musculus; experiment: Effect on Ugt1a7c gene expression in wild type mouse liver at 500 mg/kg for 7 to 14 days dosed through vitamin E-deficient base diet by qPCR method; format: ADME, organism-based; settings: in vivo, po; in short: as §1
[23] = tested on: Mus musculus; experiment: Effect on Ugt1a9 gene expression in male PXR null mouse liver at 500 mg/kg for 7 to 14 days dosed through vitamin E-deficient base diet by qPCR method; format: ADME, organism-based; settings: in vivo, po; in short: as §1
[24] = tested on: Mus musculus; experiment: Effect on Ugt1a9 gene expression in wild type mouse liver at 500 mg/kg for 7 to 14 days dosed through vitamin E-deficient base diet by qPCR method; format: ADME, organism-based; settings: in vivo, po; in short: as §1
[25] = tested on: Mus musculus; experiment: Induction of Cyp4f16 gene expression in male PXR null mouse liver at 500 mg/kg for 7 to 14 days dosed through vitamin E-deficient base diet by qPCR method; format: ADME, organism-based; settings: in vivo, po; in short: as §2
[26] = tested on: Mus musculus; experiment: Effect on Ugt1a10 gene expression in wild type mouse liver at 500 mg/kg for 7 to 14 days dosed through vitamin E-deficient base diet by qPCR method; format: ADME, organism-based; settings: in vivo, po; in short: as §1
[27] = tested on: Cyp2c55; experiment: Induction of Cyp2c55 gene expression in male PXR-humanized mouse liver at 500 mg/kg for 7 to 14 days dosed through vitamin E-deficient base diet by qPCR method; format: ADME, organism-based; settings: po, read-out: FC; in short: as §1
[28] = tested on: Mus musculus; experiment: Effect on Ugt1a6b gene expression in male PXR null mouse liver at 500 mg/kg for 7 to 14 days dosed through vitamin E-deficient base diet by qPCR method; format: ADME, organism-based; settings: in vivo, po; in short: as §1

Activity [3]: Not Active
Activity [4]: Not Active
Activity [5]: Not Active
Activity [7]: Not Active
Activity [8]: Not Active
fold induction [9]: 2
Activity [10]: Not Active
Activity [11]: Not Active
Activity [13]: Not Active
Activity [14]: Not Active
Activity [15]: Not Active
Activity [17]: Not Active
Activity [20]: Not Active
Activity [22]: Not Active
Activity [23]: Not Active
Activity [24]: Not Active
Activity [25]: Not Active
Activity [26]: Not Active
fold induction [27]: 2.9
Activity [28]: Not Active
SMILES: CC(=O)Oc1c(C)c(C)c2c(c1C)CCC(C)(CCCC(C)CCCC(C)CCCC(C)C)O2 (racemic) [alpha-TOCHOPHERYL ACETATE]
Drug metabolism [1]: metabolite_detected
Drug metabolism [2]: metabolite_detected
Drug metabolism [6]: metabolite_detected
Drug metabolism [12]: metabolite_detected
Drug metabolism [16]: metabolite_detected
Drug metabolism [18]: metabolite_detected
Drug metabolism [19]: metabolite_detected
Drug metabolism [21]: metabolite_detected
